Assay results as given in ChEMBL document CHEMBL6071149, “Synthesis and photo-induced anticancer activity of new 2-phenylethenyl-1H-benzo[e]indole dyes” (Eur J Med Chem, 2024).
Calls of active or inactive are those of the source. No cut-off for these calls is given here.

What was measured:
ARN-8 cell [1] = assay: Downregulation of p53 level in human ARN-8 cells-derived from human A375 cells transfected with p53-responsive beta-galactosidase at higher concentration pretreated for 4 hrs followed by light irradiation of 10 J/cm2 at 414 nm measured after 20 hrs by fluorescence based assay; type: functional; details: time 24.0 hrs
Summary of the method: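 ARN8 cells stably carrying the p53-responsive pRGΔfoslacZ reporter. Increasing compound concentrations for 4 h, then 414 nm irradiation at 2.5, 5, 7.5 or 10 J/cm², then 20 h further incubation. Cells lysed in 0.3 % Triton X-100. After 10 min, 4-methylumbelliferyl β-D-galactopyranoside added at a final 80 µM for 1 h. Fluorescence read at […].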

G-361 [2] = assay: Induction of ROS production in human G361 cells upto 4 uM treated for 4 hrs under dark condition by CM-H2DCFA probe based analysis; type: functional, cell-based
Summary of the method: (§1)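 Cells loaded next day with 5 µM CM-H₂DCFDA for 30 min, then placed in prewarmed PBS with 5 mM glucose. Compound exposure 4 h, followed by 414 nm irradiation at 5 or 10 J/cm²; dark samples run in parallel. Fluorescence read immediately at 492/530 nm. NAC (5 mM) pretreatment for 10 min gave negative controls. RFU normalised to untreated dark control.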

ARN-8 cell [3] = assay: Induction of ROS production in human ARN-8 cells-derived from human A375 cells pretreated for 4 hrs followed by light irradiation of 5 to 10 J/cm2 measured immediately by CM-H2DCFA probe based analysis; type: functional; details: dose <= 4.0 µM; summary of the method: as §1
[4] = Induction of singlet oxygen generation in aqueous solution at 5 uM at light irradiation of 10 J/cm2; type: functional
Summary of the method: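 Water solutions of compound mixed with SOSG, DHR123 or HPF probe, each at a final 5 µM, without cells or medium. Irradiated with blue light at 10 J/cm² and fluorescence read immediately at 490/525 nm.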

G-361 [5] = assay: Induction of DNA fragmentation in human G361 cells at 0.5 uM pretreated with compound followed by light irradiation of 10 J/cm2 at 414 nm by Comet assay; type: functional, cell-based
Summary of the method: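 G361 cells exposed at 0.5 µM and irradiated at indicated 414 nm doses. Cells trypsinized and embedded in 1 % LMP agarose on slides, lysed 1 h in buffer with 1 % Triton X. Cold electrophoresis solution for 40 min, then electrophoresis at 20 V, 350 mA for 20 min. Neutralised twice for 10 min, stained with SYBR Green 15 min. Percent DNA in comet head and tail scored.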

[6] = Cytotoxicity against human ARN-8 cells-derived from human A375 cells under dark condition measured after 72 hrs by MTT assay; type: functional, cell-based; details: ARN-8 cell
Summary of the method: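 Cells grown in phenol red-free DMEM with 10 % FBS, penicillin/streptomycin, 37 °C, 5 % CO₂. Compound added 24 h after plating and incubated 4 h. Irradiated cells received 414 nm LED light at 20 mW/cm², 10 J/cm², then were incubated 20 h or 68 h more. Dark plates were run in parallel without irradiation. MTT was added for 4 h, formazan dissolved in 10 % SDS, absorbance read at 570 nm. EC50 ± SD.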

G-361 [7] = assay: (§2) Induction of ROS production in human G361 cells assessed as increase in hydroxyl radical production upto 4 uM pretreated for 4 hrs followed by replacement of medium containing probe without compound for 30 mins and subsequent light irradiation of 5 to 10 J/cm2 measured immediately by DHR-123 probe based analysis; type: functional, cell-based
Summary of the method: (§3)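 Compound exposure 4 h, then medium replaced with PBS containing 5 µM DHR123 probe for 30 min. Probe removed, cells in PBS irradiated at 5 or 10 J/cm², dark samples in parallel. Fluorescence read immediately at 490/525 nm.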

ARN-8 cell [8] = assay: Induction of DNA damage in human ARN-8 cells-derived from human A375 cells assessed as increase in H2AX phosphorylation at Ser139 at 0.5 to 1 uM pretreated for 4 hrs followed by light irradiation of upto 10 J/cm2 at 414 nm measured after 20 hrs by Western blot analysis; type: functional, cell-based; details: dose 0.5-1 µM, time 24.0 hrs
Summary of the method: (§4)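 Compound exposure 4 h, then 414 nm irradiation, then 20 h further incubation. Lysates made in RIPA buffer, separated by SDS-PAGE and blotted to nitrocellulose. Primary antibodies in TBS with 4 % BSA and 0.1 % Tween 20, incubated overnight. Peroxidase secondary antibody with chemiluminescent detection. GAPDH served as loading control.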

G-361 [9] = assay: Induction of ROS production in human G361 cells pretreated for 4 hrs followed by light irradiation of 5 to 10 J/cm2 measured immediately by CM-H2DCFA probe based analysis; type: functional, cell-based; details: dose <= 4.0 µM; summary of the method: as §1
ARN-8 cell [10] = assay: Induction of apoptosis in human ARN-8 cells-derived from human A375 cells assessed as increase in cleaved PARP-1 level upto 4 uM pretreated for 4 hrs followed by light irradiation of 10 J/cm2 at 414 nm measured after 20 hrs by Western blot analysis; type: functional, cell-based; details: time 24.0 hrs; summary of the method: as §4
G-361 [11] = assay: Induction of apoptosis in human G361 cells assessed as increase in cleaved BAX level upto 4 uM pretreated for 4 hrs followed by light irradiation of 10 J/cm2 at 414 nm measured after 20 hrs by Western blot analysis; type: functional, cell-based; details: time 24.0 hrs; summary of the method: as §4
ARN-8 cell [12] = assay: Induction of apoptosis in human ARN-8 cells-derived from human A375 cells assessed as decrease in Bcl-2 level upto 4 uM pretreated for 4 hrs followed by light irradiation of 10 J/cm2 at 414 nm measured after 20 hrs by Western blot analysis; type: functional, cell-based; details: time 24.0 hrs; summary of the method: as §4
[13] = Selectivity ratio of EC50 for human ARN-8 cells-derived from human A375 cells under dark condition measured after 72 hrs by MTT assay to EC50 for human ARN-8 cells-derived from human A375 cells pretreated for 4 hrs followed by light irradiation of 10 J/cm2 at 414 nm measured after 68 hrs by MTT assay; type: functional, ARN-8 cell
Summary of the method: (§5)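 Ratio of dark EC50 to EC50 after 414 nm irradiation (10 J/cm²). MTT read-out; compound exposure 4 h before irradiation. Each dark value is paired with the matching post-irradiation incubation (20 h or 68 h).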

[14] = Selectivity ratio of EC50 for human BJ cells under dark condition measured after 72 hrs by MTT assay to EC50 for human G361 cells pretreated for 4 hrs followed by light irradiation of 10 J/cm2 at 414 nm measured after 68 hrs by MTT assay; type: functional; summary of the method: as §5
ARN-8 cell [15] = assay: as §2, with “ARN-8 cells-derived from human A375” for “G361”, “singlet oxygen level” for “hydroxyl radical production”; type: functional; summary of the method: as §3
G-361 [16] = assay: Induction of DNA damage in human G361 cells assessed as increase in H2AX phosphorylation at Ser139 at 0.5 to 1 uM pretreated for 4 hrs followed by light irradiation of upto 10 J/cm2 at 414 nm measured after 20 hrs by Western blot analysis; type: functional, cell-based; details: dose 0.5-1 µM, time 24.0 hrs; summary of the method: as §4
G-361 [17] = assay: Induction of ROS production in human G361 cells upto 4 uM pretreated for 4 hrs followed by light irradiation of 5 to 10 J/cm2 measured immediately in presence of N-acetylcysteine by CM-H2DCFA probe based analysis; type: functional, cell-based; summary of the method: as §1
ARN-8 cell [18] = assay: Induction of apoptosis in human ARN-8 cells-derived from human A375 cells assessed as increase in cleaved pro-caspase-9 level upto 4 uM pretreated for 4 hrs followed by light irradiation of 10 J/cm2 at 414 nm measured after 20 hrs by Western blot analysis; type: functional, cell-based; details: time 24.0 hrs; summary of the method: as §4
G-361 [19] = assay: Induction of apoptosis in human G361 cells assessed as increase in cleaved PARP-1 level upto 4 uM pretreated for 4 hrs followed by light irradiation of 10 J/cm2 at 414 nm measured after 20 hrs by Western blot analysis; type: functional, cell-based; details: time 24.0 hrs; summary of the method: as §4

Compound: COc1ccc(/C=C/C2=Nc3ccc4ccccc4c3C2(C)C)cc1[N+](=O)[O-]
- Activity (ARN-8 cell [1]): Active
- Activity (G-361 [2]): inactive
- Activity (ARN-8 cell [3]): Dose-Dependent Effect
- Activity [4]: inactive
- Activity (G-361 [5]): Active
- EC50 [6]: 7.3 µM
- Activity (G-361 [7]): Active
- Activity (ARN-8 cell [8]): Active
- Activity (G-361 [9]): Dose-Dependent Effect
- Activity (ARN-8 cell [10]): Active
- Activity (G-361 [11]): Active
- Activity (ARN-8 cell [12]): Active
- Ratio EC50 [13]: >28
- Ratio EC50 [14]: >40
- Activity (ARN-8 cell [15]): inactive
- Activity (G-361 [16]): Active
- Activity (G-361 [17]): inactive
- Activity (ARN-8 cell [18]): Active
- Activity (G-361 [19]): Active
